# Measured values taken from paper PMC4101887 (Cancer investigation, 2011).
# Key:
# [1] = Plasma pharmacokinetics of gemcitabine; format: in vivo, human; conditions: for Tmax / AUC / Cmax: human, plasma, intravenous; for Cmax: Gemcitabine Cmax; for effect of multiple doses of lonafarnib on the pharmacokinetics of gemcitabine: Day 15 versus Day 1
# farnesyl transferase = farnesyl transferase (Homo sapiens, UniProt P49354+P49356); assay: Prelamin A accumulation in buccal mucosal cells; format: in vivo; conditions: buccal mucosal swabs, cycle 1 day 15 versus day 1; 10 of 17 samples
# [2] = Multiple-dose plasma pharmacokinetics of lonafarnib; format: in vivo, human; conditions: for AUC / Cmax / Tmax / half-life: human, plasma, oral; for AUC: Lonafarnib AUC (τ), 12 hour dosing interval; for Cmax: Lonafarnib Cmax; for Tmax: Lonafarnib Tmax (median); for half-life: Lonafarnib T½
# Outline: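 Patients with advanced cancer took oral drug twice daily with food continuously, plus 30 min IV gemcitabine on days 1, 8, 15 of 28-day cycles. The evening dose was withheld on […]. Plasma was sampled on day 15 of cycles 1 and 2, pre-dose and to 24 h. LC-MS/MS had LLOQ 5.00 ng/mL.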
# [3] = lonafarnib 100 mg BID+gemcitabine 750 mg/m2, cycle 1 day 15, n=4
# [4] = lonafarnib 100 mg BID+gemcitabine 750 mg/m2, cycle 2 day 15, n=3
# [5] = lonafarnib 100 mg BID+gemcitabine 1000 mg/m2, cycle 1 day 15, n=3
# [6] = lonafarnib 200 mg BID+gemcitabine 600 mg/m2, cycle 2 day 15, n=4
smiles,measurement,setting,value
Nc1ccn([C@@H]2O[C@H](CO)[C@@H](O)C2(F)F)c(=O)n1 [Gemcitabine],Tmax,"[1]; 600 mg/m2, Gemcitabine Tmax (median), lonafarnib 200 mg BID+gemcitabine 600 mg/m2, cycle 1 Day 1 (gemcitabine alone), n=6",0.38 h
same,AUC,"[1]; 750 mg/m2, Gemcitabine AUC (τ), lonafarnib 100 mg BID+gemcitabine 750 mg/m2, cycle 1 Day 1 (gemcitabine alone), n=4",5380 ng·h/mL
same,Tmax,"[1]; 750 mg/m2, Gemcitabine Tmax (median), lonafarnib 100 mg BID+gemcitabine 750 mg/m2, cycle 1 Day 1 (gemcitabine alone), n=4",0.5 h
same,Tmax,"[1]; 750 mg/m2, Gemcitabine Tmax (median), lonafarnib 150 mg BID+gemcitabine 750 mg/m2, cycle 1 Day 1 (gemcitabine alone), n=2",0.25 h
same,Tmax,"[1]; 1000 mg/m2, Gemcitabine Tmax (median), lonafarnib 100 mg BID+gemcitabine 1000 mg/m2, cycle 1 Day 1 (gemcitabine alone), n=2",0.38 h
same,AUC,"[1]; Gemcitabine AUC (τ), lonafarnib 100 mg BID+gemcitabine 750 mg/m2, cycle 1 Day 15 (with lonafarnib), n=4",7890 ng·h/mL
same,AUC,"[1]; Gemcitabine AUC (τ), lonafarnib 100 mg BID+gemcitabine 1000 mg/m2, cycle 1 Day 15 (with lonafarnib), n=3",5060 ng·h/mL
same,AUC,"[1]; Gemcitabine AUC (τ), lonafarnib 200 mg BID+gemcitabine 600 mg/m2, cycle 1 Day 15 (with lonafarnib), n=7",4970 ng·h/mL
same,Cmax,"[1]; lonafarnib 100 mg BID+gemcitabine 750 mg/m2, cycle 1 Day 15 (with lonafarnib), n=4",15000 ng/mL
same,Cmax,"[1]; lonafarnib 100 mg BID+gemcitabine 1000 mg/m2, cycle 1 Day 15 (with lonafarnib), n=3",9800 ng/mL
same,Cmax,"[1]; lonafarnib 200 mg BID+gemcitabine 600 mg/m2, cycle 1 Day 15 (with lonafarnib), n=7",11200 ng/mL
same,Tmax,"[1]; Gemcitabine Tmax (median), lonafarnib 100 mg BID+gemcitabine 750 mg/m2, cycle 1 Day 15 (with lonafarnib), n=4",0.5 h
same,Tmax,"[1]; Gemcitabine Tmax (median), lonafarnib 100 mg BID+gemcitabine 1000 mg/m2, cycle 1 Day 15 (with lonafarnib), n=3",0.25 h
same,Tmax,"[1]; Gemcitabine Tmax (median), lonafarnib 200 mg BID+gemcitabine 600 mg/m2, cycle 1 Day 15 (with lonafarnib), n=7",0.25 h
NC(=O)N1CCC(CC(=O)N2CCC([C@H]3c4ncc(Br)cc4CCc4cc(Cl)cc(Br)c43)CC2)CC1 [Lonafarnib],samples showing prelamin A accumulation after treatment,farnesyl transferase,59%
same,AUC,[2]; [3],6000 ng·h/mL
same,AUC,[2]; [4],6030 ng·h/mL
same,AUC,[2]; [5],8200 ng·h/mL
same,AUC,[2]; [6],14500 ng·h/mL
same,Cmax,[2]; [3],717 ng/mL
same,Cmax,[2]; [4],757 ng/mL
same,Cmax,[2]; [5],1010 ng/mL
same,Cmax,[2]; [6],1880 ng/mL
same,Tmax,[2]; [3],5 h
same,Tmax,[2]; [4],4 h
same,Tmax,[2]; [5],4 h
same,Tmax,[2]; [6],5 h
same,half-life,[2]; [3],5.21 h
same,half-life,[2]; [4],3.5 h
same,half-life,[2]; [5],3.8 h
same,half-life,[2]; [6],4.78 h
same,"90% confidence interval for the AUC(τ) point estimate, Cycle 2 Day 15 to Cycle 1 Day 15",[2]; log-transformed data,76.2–145%
same,"AUC(τ) point estimate, Cycle 2 Day 15 compared to Cycle 1 Day 15",[2]; log-transformed data,105%
same,"mean total body clearance (CL/F), range over dose levels",[2]; twice daily multiple doses with weekly gemcitabine,163 to 594 mL/min
same,effect of multiple doses of lonafarnib on the pharmacokinetics of gemcitabine,[1],no apparent effect
same,effect of multiple doses of lonafarnib on the pharmacokinetics of gemcitabine,[1]; listed as lonafarnib,no important effect
